Screening data: PubChem BioAssay, several laboratories
SKKanGAS inh: inhibitors of SKKanGAS S. pyogenes growth in kanamycin (SK-promoter or general growth effect); AID 1662; inhibition, % at 7.5 µM; actives 1.3% (n = 300,000); BacTiter-Glo, 6 h;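 active = mean replicate score, as percent of positive control median, at least 50; inconclusive = mean below 50 but one replicate at or above 50; inactive = mean and every replicate below 50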;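 also: strain carries kanamycin resistance gene driven by streptokinase promoter and grows in 40 µg/ml kanamycin; loss of luminescence reflects streptokinase promoter inhibition or plain growth inhibition; 0% = median of DMSO wells and 100% = positive control at its reference dose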
Beta cell apopt: beta cell apoptosis inhibition. actives 0.8% (n = 300,000). protection from apoptosis, % (no concentration beside the values). AID 435005. INS-1E cytokine-induced death, ATP luminescence, 48 h; percent of positive-control rescue, neutral wells zero;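 active = Every replicate reaches about 75%, or at least half do and their mean reaches it too, limit read from the data; inconclusive = At least half of replicates reach the limit but their mean does not; inactive = Under half of replicates reach the limit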;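 also: 0% = cytokine-treated negative control wells and 100% = positive control rescue; higher means more ATP so stronger rescue from cytokine killing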
UPR CHOP act: activators of apoptotic arm of unfolded protein response (CHOP); CHO-CHOP luciferase reporter, UPR activation, luminescence; percent of tunicamycin response over DMSO baseline; activation, % at 10 µM; actives 0.34% (n = 330,000); AID 449763;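 active = at 10 µM dose, activation of 40% or more, normalized to positive control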;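 also: 100% = tunicamycin at 10 µg/mL and 0% = DMSO alone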
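Assay system: CHO-CHOP cells, stable luciferase reporter of PERK-eIF2a-CHOP signalling / Buffer or medium: F12 plus 10% serum / Compound dosing: one dose, 10 µM in 0.5% DMSO / Times: 6 h compound treatment, 37 °C / Technique: luciferase luminescence / Read-out: % reporter activation, DMSO baseline versus tunicamycin full activation / Benchmarks: tunicamycin and DMSO controls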
CSC inhib: cancer stem cell inhibition. actives 1.1% (n = 300,000). cancer stem cell-like cells viability, luminescence. AID 2717. inhibition, % at 7.5 µM; in the data active = inhibition above about 75%; inconclusive = no clear call, values can overlap the other calls; tested in HMLE shEcad cells
UPR XBP1 act: adaptive UPR (XBP1) activation. CHO-XBP1 luciferase reporter, IRE1-XBP1 UPR activation, luminescence; percent of tunicamycin response, DMSO as zero. activation, % at 20 µM. actives 0.33% (n = 330,000). AID 463104;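 active = versus positive control, 20 µM dose yields 30% or more activation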;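 also: 100% = tunicamycin at 10 µg/mL and 0% = DMSO only wells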
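Material: CHO-XBP1 cells stably carrying IRE1-XBP1-driven luciferase reporter / Amount: 1000 cells per well / Compound: 20 µM, 1% DMSO / Times: 6 h treatment, 37 °C / Detection: luciferase luminescence / Measure: % activation of reporter signal versus tunicamycin and DMSO controls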
Mdm2 MdmX PPI: inhibitors of human Mdm2/MdmX interaction. actives 3% (n = 330,000). SaOS-2 split-luciferase Mdm2/MdmX complementation, luminescence. inhibition, % at 8 µM. AID 485346;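 active = inhibition of at least 50% at 8 µM in the primary screen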
Target sequence (O15151 whole entry, looked up): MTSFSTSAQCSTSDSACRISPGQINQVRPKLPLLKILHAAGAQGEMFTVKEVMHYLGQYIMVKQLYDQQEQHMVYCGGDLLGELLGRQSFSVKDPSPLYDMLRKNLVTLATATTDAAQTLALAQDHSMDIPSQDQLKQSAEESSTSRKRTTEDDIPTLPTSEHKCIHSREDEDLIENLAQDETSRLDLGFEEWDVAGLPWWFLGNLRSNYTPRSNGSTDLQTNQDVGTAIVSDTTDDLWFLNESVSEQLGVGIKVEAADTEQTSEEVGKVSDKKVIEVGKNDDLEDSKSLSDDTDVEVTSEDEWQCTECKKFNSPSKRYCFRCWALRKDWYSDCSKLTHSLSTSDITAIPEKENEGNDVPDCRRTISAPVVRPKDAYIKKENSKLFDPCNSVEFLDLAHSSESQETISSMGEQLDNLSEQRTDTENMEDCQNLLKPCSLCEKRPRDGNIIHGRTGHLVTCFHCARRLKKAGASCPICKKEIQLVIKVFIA
Target sequence (Q00987 whole entry, looked up): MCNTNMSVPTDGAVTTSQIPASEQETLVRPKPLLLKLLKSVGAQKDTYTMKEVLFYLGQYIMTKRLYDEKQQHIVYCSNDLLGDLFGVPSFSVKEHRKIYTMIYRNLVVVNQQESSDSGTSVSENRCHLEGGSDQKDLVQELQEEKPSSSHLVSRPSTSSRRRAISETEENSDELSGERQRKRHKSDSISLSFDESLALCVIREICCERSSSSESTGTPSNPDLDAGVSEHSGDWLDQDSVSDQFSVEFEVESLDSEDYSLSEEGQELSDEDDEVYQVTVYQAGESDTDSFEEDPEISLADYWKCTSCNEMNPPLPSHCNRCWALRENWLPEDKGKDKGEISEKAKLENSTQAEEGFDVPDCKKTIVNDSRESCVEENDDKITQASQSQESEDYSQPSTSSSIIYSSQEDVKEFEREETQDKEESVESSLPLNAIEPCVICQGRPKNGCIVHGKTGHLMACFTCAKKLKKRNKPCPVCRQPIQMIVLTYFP
Mdm2-MdmX conf: confirmation of human Mdm2/MdmX interaction inhibitors | shares compounds with Mdm2 MdmX PPI | Mdm2-MdmX binding, luminescent assay | inhibition, % at 8 µM | actives 55% (n = 10,000); in the data active = inhibition above about 40%
Full FLuc ctr: full-length luciferase inhibition in Mdm2/MdmX counter-screen | shares compounds with Mdm2 MdmX PPI | SaOS-2 full-length luciferase counterscreen, luminescence | inhibition, % at 8 µM | actives 77% (n = 6,200) | AID 504607;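 active = mean inhibition at 8 µM reaching about 37%, which flags the compound as non-specific, limit read from the data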;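 also: p53-null SaOS-2 cells with luciferase driven by a doxycycline-inducible promoter; compound on cells about two nights before reading with doxycycline added after day one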
Starred values were filed as active, the others as inactive; ? = inconclusive; nt = not tested or not shown. Shown are actives, neighbours in structure and some others; about 4.8% of the full set was active somewhere.

SMILES	SKKanGAS inh	Beta cell apopt	UPR CHOP act	CSC inhib	UPR XBP1 act	Mdm2 MdmX PPI	Mdm2-MdmX conf	Full FLuc ctr
CCOC(=O)Nc1sc2nc(C)cc(C)c2c1-n1cccc1	0	-1	0	3	-1	31	nt	nt
C=CC[C@H](CC(=O)N(CCO)Cc1ccccc1)C(=O)N[C@H](COC(=O)[C@@H](CC=C)Cc1ccc(F)cc1)Cc1c[nH]c2ccccc12	nt	1	15	8	-3	86*	38	71*
Cc1cc(C)n(-c2nc(SCCN(C)C)c3c4c(sc3n2)COC(C)(C)C4)n1	16	23	0	8	1	54*	58*	53*
COCCCN(C(=O)CCOc1ccccc1C)c1c(N)n(Cc2ccccc2)c(=O)[nH]c1=O	5	0	0	-11	-1	4	nt	nt
CN[C@H]1CCc2cc(OC)c(OC)c(OC)c2-c2ccc(OC)c(=O)cc21	0	60	0	46	6	68*	56*	104*
O=[N+]([O-])c1ccc(NC(=S)NCCc2ccc(F)cc2)cc1	0	76*	0	2	4	86*	63*	86*
Cc1cccc(C(=O)Nc2ccccc2SCC2CSc3nc4ccccc4c(=O)n32)c1 (stereo not drawn)	-2	nt	1	14	-2	63*	44*	107*
CN1CCN(CCCNC(=O)c2cc3c(=O)n(C)c4ccccc4c3s2)CC1	-2	18	-2	6	-1	54*	32	nt
CCC[C@H]1NC(=O)[C@H](C)N(C)C(=O)C(C)(C)C(=O)C(C)NC(=O)[C@H](Cc2ccc(OC)cc2)N(C)C(=O)[C@H](C(C)C)N(C)C(=O)CNC(=O)[C@H](CC(C)C)N(C)C(=O)CNC(=O)[C@H]([C@@H](C)CC)OC(=O)[C@H]1C (stereo partly drawn)	nt	nt	44*	nt	23	94*	91*	5
CCOc1ccc(NC(=NCc2ccc3c(c2)OCO3)SC2CC(=O)N(c3ccccc3)C2=O)cc1 (stereo not drawn)	-8	nt	1	-9	-1	60*	6	nt
CC1(C)CC(=O)C=C(NC2=CC3OC(c4ccccc4)OCC3OC2=O)C1 (stereo not drawn)	-2	-40	17	14	-3	70*	34	54*
COc1ccc(OCCCC(=O)N(C)CC(=O)Nc2ccccc2Cl)cc1	-10	4	2	-4	-5	14	nt	nt
COc1ccc(S(=O)(=O)N2CCc3ccccc32)cc1C(=O)Nc1ccc(NC(C)=O)cc1	nt	-4	1	-3	2	20	nt	nt
COc1ccccc1C1=CC(=O)C[C@H](c2ccc3c(c2)OCO3)C1	nt	2	-2	56	1	49	nt	nt
COc1ccc(S(=O)(=O)N2CCCOC2CNC(=O)C(=O)NCCc2ccco2)cc1C (stereo not drawn)	10	0	1	17	-3	53*	60*	61*
COc1cc2c(cc1OC)CN(C(=O)c1cccc(S(=O)(=O)N3CCc4ccccc43)c1)CC2	nt	1	0	34	1	90*	59*	86*
COc1ccc2sc3c(=O)[nH]c4ccccc4c3c2c1	2	41	-1	-6	1	72*	74*	44*
CC(NC(=O)C1CCC1)c1ccccc1 (stereo not drawn)	-3	-6	-1	-9	-3	-11	nt	nt
COC(=O)C1CN(C(=O)C(C)Oc2ccc(C)c(C)c2)c2ccccc2O1 (stereo not drawn)	9	-13	-1	-16	-4	-38	nt	nt
CC(=O)c1ccc(Nc2cc(C)nc3c(C)cc(C)cc23)cc1	7	77*	2	-7	2	64*	61*	65*
Cc1cc(C)n(-c2ccc(NC(=O)C3CCCCN3C(=O)c3cc(C)oc3C)cc2)n1 (stereo not drawn)	5	-8	1	-4	-2	29	nt	nt
O=C(O)c1cc(-c2ccc(/C=C3\NC(=O)N(c4ccccc4)C3=O)o2)ccc1Cl	6	-1	3	19	-1	4	nt	nt
C=CCNC(=O)C1CC(=O)N(c2ccc(OCC(=O)Nc3ccc(Cl)c(C(F)(F)F)c3)cc2)C1 (stereo not drawn)	1	nt	1	-8	0	78*	12	nt
COc1ccc(C(=O)C/C(=C\C(=O)c2ccc(C)cc2)c2ccccc2)cc1	0	?	3	nt	5	86*	84*	24
O=C(Nc1ccc(-c2csc(Nc3cccc(C(F)(F)F)c3)n2)cc1)c1ccccc1	84*	14	7	136*	11	63*	37	78*
SMILES	SKKanGAS inh	Beta cell apopt	UPR CHOP act	CSC inhib	UPR XBP1 act	Mdm2 MdmX PPI	Mdm2-MdmX conf	Full FLuc ctr
COc1ccc(C2=Nn3c(nnc3-c3ccccc3Cl)SC2)cc1OC1CCOC1 (stereo not drawn)	nt	6	2	25	12	63*	40	63*
O=C(NCc1ccccc1)c1ccc(Cl)cc1	-5	-1	2	-9	-2	5	nt	nt
O=C(O)Cc1ccc(NC(=O)c2ccc3c(c2)C(=O)N(Cc2ccco2)C3=O)cc1	0	-1	2	-6	-3	7	nt	nt
COc1ccc2cc(C(=O)NCc3ccco3)c(=O)oc2c1	-3	-5	7	13	3	-64	nt	nt
CS(=O)(=O)c1ccc(C(=O)OCC(=O)NC(=O)C2CCCCC2)cc1[N+](=O)[O-]	15	-31	19	64	-11	50*	18	nt
CN1CCN(c2ccccc2NC(=O)c2cc3c(s2)-c2ccccc2OC3)CC1	2	4	0	42	5	57*	52*	63*
NCCCn1c(C(=O)c2cc(Cl)c(N)c(Cl)c2)c2ccc([N+](=O)[O-])cc2[n+]1[O-]	63*	87*	-1	51	-3	66*	54*	63*
COc1cc(C2CC(=O)N(c3ccc(C)cc3)C(=O)C2)cc(OC)c1OC	-13	7	-2	50	-2	54*	41*	61*
CCN(C1CCCCC1)S(=O)(=O)c1ccc(S(=O)(=O)NCCc2ccncc2)cc1	-10	14	0	-3	-1	16	nt	nt
CCCCCCCCCCCCCCCC[N+](C)(C)CC	101*	117*	8	101*	-1	92*	81*	9
N=c1c(C(=O)NC2CCCCC2)cc2c(=O)n3ccccc3nc2n1Cc1ccccc1	1	11	-1	1	-3	25	nt	nt
COc1c(C(=O)Nc2ccc(Br)cn2)ccc2ccccc12	-6	-1	7	15	-1	-77	nt	nt
CCN1/C(=C/c2ccc3cc(C)ccc3[n+]2CC)Sc2ccc3sccc3c21	115*	140*	18	49	-3	101*	87*	17
Cc1cc(N2CCN(Cc3cn(C)nc3-c3cccc(Cl)c3)CC2)cc(C)n1	3	3	1	42	-2	61*	62*	43*
COC(=O)c1ccc(CNC(=O)Cn2cnc3c(OCc4ccccc4)ncnc32)cc1	nt	-3	2	nt	-1	42	nt	nt
Cc1cc(C)n(-c2nc(NCC(C)O)c3c4c(sc3n2)COC(C)(C)C4)n1 (stereo not drawn)	5	13	1	3	3	8	nt	nt
COC(=O)[C@]1(C)N[C@H](CN(C)S(=O)(=O)c2ccc(C)cc2)[C@@H]2C(=O)N(Cc3ccccc3)C(=O)[C@@H]21	nt	-3	-1	nt	-1	21	nt	nt
